Screening data deposited in PubChem by several laboratories.
Rows were chosen to be rich in hits. Some 2.1% of all compounds tested hit in one or more screens of this group.
APJ antag: APJ receptor antagonism; P35414; CHO-K1 APJ beta-arrestin complementation, luminescence; inhibition, % at 20 µM; hit rate 0.32% among 330,000; AID 2521;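 active = inhibition above about 40% at 20 µM, limit read from the data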;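 also: cells challenged with 10 nM apelin-13 agonist together with compound; plate controls were apelin-13 plus DMSO wells for no effect and DMSO wells lacking apelin-13 for full effect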
APJ ag: agonists of human APJ apelin receptor; P35414; CHO-K1 APJ PathHunter beta-arrestin, luminescence; 0% DMSO wells, 100% apelin; activation, % at 20 µM; hit rate 0.11% among 330,000; AID 2520;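 active = activation more than six SD over the plate average, tested at 20 µM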;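 also: 0% = DMSO alone and 100% = apelin-13 at 10 nM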
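Assay system: engineered CHO-K1 APJ arrestin reporter cells; Amount: 1000 CHO-K1 reporter cells seeded per well; Dosing: one dose, 20 µM compound, 1% DMSO; Times: compound stimulation 90 min at 25 °C, detection 60 min; Measured by: luminescent beta-gal fragment complementation, chemiluminescent substrate; Read-out: APJ–arrestin association signal; Controls: DMSO vs Apelin-13 10 nM.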
CCR6 antag: CCR6 (human) receptor antagonism | P51684 | CHO-K1 CCR6 PathHunter beta-arrestin, luminescence, CCL20-stimulated | inhibition, % at 20 µM | hit rate 0.49% among 340,000 | AID 493098;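 active = compounds whose inhibition of the agonist-driven luminescence signal at 20 µM reaches about 50%, limit read from the data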;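 also: cells stimulated with CCL20 at 14 nM final; plate controls were DMSO with CCL20 for no effect and DMSO without agonist for full effect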
Target sequence (P51684 whole entry, looked up): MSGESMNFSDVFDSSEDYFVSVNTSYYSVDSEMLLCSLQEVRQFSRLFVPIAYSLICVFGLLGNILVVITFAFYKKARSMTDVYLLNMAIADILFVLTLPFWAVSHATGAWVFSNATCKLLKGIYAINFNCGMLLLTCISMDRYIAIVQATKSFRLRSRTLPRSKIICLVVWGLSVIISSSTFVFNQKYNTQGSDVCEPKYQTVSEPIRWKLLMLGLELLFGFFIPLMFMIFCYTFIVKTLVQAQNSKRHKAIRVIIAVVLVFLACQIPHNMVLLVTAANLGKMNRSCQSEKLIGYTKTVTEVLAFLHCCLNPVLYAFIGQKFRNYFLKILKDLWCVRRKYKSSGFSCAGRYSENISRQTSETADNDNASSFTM
CXCR6 inh: CXCR6 (human) receptor inhibition; O00574; inhibition, % at 20 µM; hit rate 0.36% among 360,000; CHO-K1 PathHunter CXCR6 beta-arrestin, luminescence; in the data active = inhibition above about 34%, passing the limit was not always enough;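 also: antagonist mode with CXCL16 agonist at 10 nM final; 0% = 10 nM CXCL16 with DMSO and 100% = unstimulated wells without agonist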
EBI2 block: blocks human EBI2 receptor beta-arrestin signaling. EBI2 beta-arrestin recruitment, luminescence, 7a,25-OHC stimulated. inhibition, % at 5 µM. hit rate 0.81% among 360,000. AID 651636; in the data active = inhibition above about 38%;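 also: enzyme fragment complementation signal reports receptor beta-arrestin coupling in cells; 0% = agonist plus DMSO wells and 100% = wells without agonist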
m5-HT2A agonist: activates the mouse 5-HT2A serotonin receptor; CHO-K1 mHTR2A beta-arrestin complementation, luminescence; percent of 30 µM serotonin response; activation, % at 7.6 µM; hit rate 0.66% among 360,000; AID 624169;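 active = activation above a run cutoff, the mean activation of all tested compounds plus 3 SD, cut at about 14% in these data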;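 also: 0% = plate median of compound wells and 100% = 30 µM serotonin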
MOR ag counter: activates human mu opioid receptor in HTR2A counterscreen | shares compounds with m5-HT2A agonist | U2OS OPRM1 beta-arrestin PathHunter, luminescence; DMSO 0%, DAMGO 9.3 µM 100% | activation, % at 9.3 µM | hit rate 5.3% among 2,300 | AID 624380;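 active = mean activation above the mean of DMSO-only wells plus 3 SD, cut at about 0.5% in these data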
m5-HT2A ag conf: confirmation of mouse HTR2A serotonin receptor agonists. shares compounds with m5-HT2A agonist. AID 624381. CHO-K1 PathHunter beta-arrestin recruitment, luminescence; DMSO 0%, 30 µM serotonin 100%. hit rate 19% among 2,300. activation, % at 7.6 µM;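 active = mean activation across triplicates above the hit threshold derived in the original primary screen, cut at about 15% in these data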
* hit, by the source's call; · = not tested or not shown.

SMILES | APJ antag | APJ ag | CCR6 antag | CXCR6 inh | EBI2 block | m5-HT2A agonist | MOR ag counter | m5-HT2A ag conf
Cc1cccc(NC(=O)c2cc([N+](=O)[O-])ccc2NC2CCCCC2)c1 | -16 | -3 | -7 | 2 | -28 | 1 | · | ·
CN(N=Nc1ccc([N+](=O)[O-])cc1)c1ccccc1 | 17 | -2 | 11 | -7 | 2 | 0 | · | ·
O=C(Nc1ccccc1C(=O)Nc1nnc(C(F)(F)F)s1)c1ccccc1 | 10 | 0 | 7 | -1 | -8 | 14* | 0 | 3
CCC(C)N(C(=O)COC(=O)CSc1ccc(C)c(C)c1)C1CCS(=O)(=O)C1 (centres undefined) | 18 | -2 | 0 | -7 | -8 | 15* | 0 | 0
O=C(Cc1ccccc1)N1CCN(C(=O)c2ccc([N+](=O)[O-])cc2)CC1 | 4 | -3 | 11 | -11 | 10 | -3 | · | ·
O=C(C[n+]1ccccc1)N1CCCc2ccccc21 | 4 | -2 | 0 | 7 | -7 | 20* | 0 | 2
Cc1ccc(S(=O)(=O)NC(CC(=O)N2CCOCC2)c2ccco2)cc1 (centres undefined) | -3 | -3 | -6 | -8 | -1 | 43* | -1 | 0
COc1ccc(N2CC(C(=O)N[C@H](C(=O)NC(C)c3ccccc3)C(C)C)CC2=O)cc1 (some centres undefined) | 22 | -2 | 4 | 0 | 10 | 2 | · | ·
CSCCC(/C(O)=C(\C#N)c1nc2ccccc2[nH]1)N1C(=O)c2ccccc2C1=O (centres undefined) | 17 | 2 | 11 | 10 | -4 | 11 | · | ·
COc1ccc([C@H]2CC(=O)C=C(c3cccc(CO)c3)C2)cc1 | 1 | -2 | 2 | -10 | 30 | 15* | -1 | -4
CCOC(=O)C1CCCN(CC(O)COCc2ccc3c(c2)OCO3)C1 (centres undefined) | 0 | 0 | -2 | -3 | 0 | -1 | · | ·
CN1CCc2cc(O)c(O)cc2C(c2ccccc2)C1 (centres undefined) | -4 | -2 | 1 | -1 | -14 | 17* | 0 | 78*
N#Cc1c(/N=C/c2ccco2)sc2c1CCCCC2 | 8 | -2 | 12 | -4 | 4 | 14* | 0 | 21*
COc1ccc(N2C(=O)CSC2c2ccccc2)cc1 (centres undefined) | 16 | -4 | 7 | -10 | 3 | -1 | · | ·
COC(=O)[C@@]1(Sc2ccc(C)cc2)CC(=O)N[C@@H]1c1ccc(C(F)(F)F)cc1 | · | · | · | -2 | 9 | 15* | 0.8* | 3
CCCC12CN(C(=O)c3ccco3)CC(CCC)(CN(C(=O)c3ccco3)C1)C2=O | 4 | -7 | 21 | 6 | 1 | 5 | · | ·
O=C(CSc1n[nH]c(-c2ccccn2)n1)Nc1ccccc1 | 21 | -10 | 15 | -9 | -4 | 15* | -1 | -5
Cc1cc(C)cc(CC2CC(=O)N(c3cc(C)ccc3C)C2=O)c1 (centres undefined) | 10 | -5 | -1 | -7 | -5 | -5 | · | ·
O=C(CCC(=O)N1CCN(c2ccccc2F)CC1)c1ccc(Cl)s1 | -2 | -3 | 9 | 5 | -2 | 19* | 0 | -5
COc1ccc2c(c1)c1nc3ccccc3nc1n2Cc1ccc(OC(C)C)c(OC)c1 | 4 | -5 | 17 | 3 | 26 | -4 | · | ·
COc1ccc(-c2ccc(CN3C(C(C)C)C(=O)N(Cc4cn(Cc5ccco5)nn4)CCS3(=O)=O)cc2)cc1 (centres undefined) | · | · | · | -3 | 10 | 18* | -1 | -3
O=C(CC1C(=O)NCCN1CC1CCCCC1)NC1(c2ccccc2)CC1 (centres undefined) | 16 | -3 | -12 | 0 | 9 | -2 | · | ·
Cc1cccc(N2CCN(c3ccc(N4C(=O)CCCC4=O)cc3[N+](=O)[O-])CC2C)c1 (centres undefined) | 12 | -1 | 24 | 16 | 5 | 15* | -1 | 7
COc1cc(/C=C(/C#N)c2nc3ccccc3[nH]2)ccc1OCc1ccc(C(=O)O)o1 | 20 | -3 | 9 | 6 | -3 | 19* | 1.7* | -2
CCOc1ccc(-c2nc(N)ncc2-c2ccccc2)c(O)c1 | -6 | -2 | 3 | 6 | 39 | -5 | · | ·
